Data as given in ChEMBL document CHEMBL3112407 (Bioorg Med Chem Lett, 2014).

biological target: T1, Epidermal growth factor receptor (Homo sapiens, UniProt P00533); test: not given; conditions: not given
T1 sequence (P00533 whole entry): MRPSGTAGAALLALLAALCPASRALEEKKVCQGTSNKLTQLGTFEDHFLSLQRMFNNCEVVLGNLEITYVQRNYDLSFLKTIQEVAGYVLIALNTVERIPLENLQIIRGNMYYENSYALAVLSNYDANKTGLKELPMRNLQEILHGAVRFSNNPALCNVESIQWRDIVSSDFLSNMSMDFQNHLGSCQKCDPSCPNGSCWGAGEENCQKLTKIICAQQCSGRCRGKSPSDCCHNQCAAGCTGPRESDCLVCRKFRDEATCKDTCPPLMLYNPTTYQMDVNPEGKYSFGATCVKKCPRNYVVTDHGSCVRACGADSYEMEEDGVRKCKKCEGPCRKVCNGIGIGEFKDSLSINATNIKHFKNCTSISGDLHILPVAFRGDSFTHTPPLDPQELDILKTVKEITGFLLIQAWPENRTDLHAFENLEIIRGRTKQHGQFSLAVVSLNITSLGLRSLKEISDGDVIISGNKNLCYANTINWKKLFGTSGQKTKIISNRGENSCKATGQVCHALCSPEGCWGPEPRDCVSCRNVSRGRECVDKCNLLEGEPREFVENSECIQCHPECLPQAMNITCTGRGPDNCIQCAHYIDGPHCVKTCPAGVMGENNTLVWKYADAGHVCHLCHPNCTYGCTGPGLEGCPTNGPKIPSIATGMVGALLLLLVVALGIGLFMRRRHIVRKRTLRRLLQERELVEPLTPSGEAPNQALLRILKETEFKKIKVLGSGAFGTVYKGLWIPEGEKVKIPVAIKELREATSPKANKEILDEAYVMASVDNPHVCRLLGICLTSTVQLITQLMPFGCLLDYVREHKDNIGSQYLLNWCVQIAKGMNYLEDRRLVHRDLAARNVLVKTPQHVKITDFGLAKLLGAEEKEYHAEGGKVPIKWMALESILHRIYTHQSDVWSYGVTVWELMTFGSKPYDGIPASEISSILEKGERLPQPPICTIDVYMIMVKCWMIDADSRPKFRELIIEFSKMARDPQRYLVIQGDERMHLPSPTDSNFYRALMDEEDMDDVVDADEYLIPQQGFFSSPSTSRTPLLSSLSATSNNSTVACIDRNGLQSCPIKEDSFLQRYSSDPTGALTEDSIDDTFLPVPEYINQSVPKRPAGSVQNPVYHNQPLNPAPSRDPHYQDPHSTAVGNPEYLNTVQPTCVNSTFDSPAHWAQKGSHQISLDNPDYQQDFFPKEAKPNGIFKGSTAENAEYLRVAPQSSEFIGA

| Compound | IC50 [nM] |
| --- | --- |
| C#Cc1cccc(Nc2ncnc3cc4c(cc23)N(C(=O)/C=C/CN2CCN(C)CC2)CCO4)c1 | 16 |
| C#Cc1cccc(Nc2ncnc3cc4c(cc23)N(C(=O)/C=C/CN2CCCCC2)CCO4)c1 | 4 |
| C#Cc1cccc(Nc2ncnc3cc4c(cc23)N(C(=O)/C=C/CN2CCC(C)CC2)CCO4)c1 | 5 |

Further lines, results first:

| IC50 [nM] | Compound |
| --- | --- |
| 3 | C#Cc1cccc(Nc2ncnc3cc4c(cc23)N(C(=O)/C=C/CN2CCCC2)CCO4)c1 |
| 12 | C#Cc1cccc(Nc2ncnc3cc4c(cc23)N(C(=O)/C=C/CN2CCOCC2)CCO4)c1 |
| 5 | C#Cc1cccc(Nc2ncnc3cc4c(cc23)N(C(=O)/C=C/CN(CC)CC)CCO4)c1 |
| 3 | C#Cc1cccc(Nc2ncnc3cc4c(cc23)N(C(=O)/C=C/CN(C)C)CCO4)c1 |

system: NCI-H1975; test: cells; assay type: functional, cell-based; conditions: Homo sapiens, NCI-H1975, 72 h

| Compound | IC50 [nM] |
| --- | --- |
| C#Cc1cccc(Nc2ncnc3cc4c(cc23)N(C(=O)/C=C/CN2CCC(C)CC2)CCCO4)c1 | > 10000 |
| C#Cc1cccc(Nc2ncnc3cc4c(cc23)N(C(=O)/C=C/CN2CCN(C)CC2)CCO4)c1 | 1460 |
| C#Cc1cccc(Nc2ncnc3cc4c(cc23)N(C(=O)/C=C/CN2CCCCC2)CCO4)c1 | 870 |
| C#Cc1cccc(Nc2ncnc3cc4c(cc23)N(C(=O)/C=C/CN2CCC(C)CC2)CCO4)c1 | 890 |

Now those with a lower IC50, led by results:

| IC50 [nM] | Compound |
| --- | --- |
| 320 | C#Cc1cccc(Nc2ncnc3cc4c(cc23)N(C(=O)/C=C/CN2CCCC2)CCO4)c1 |
| 770 | C#Cc1cccc(Nc2ncnc3cc4c(cc23)N(C(=O)/C=C/CN2CCOCC2)CCO4)c1 |
| 680 | C#Cc1cccc(Nc2ncnc3cc4c(cc23)N(C(=O)/C=C/CN(CC)CC)CCO4)c1 |
| 300 | C#Cc1cccc(Nc2ncnc3cc4c(cc23)N(C(=O)/C=C/CN(C)C)CCO4)c1 |

system: NCI-N87; test: Ratio of gefitinib IC50 to compound IC50 for human NCI-N87 cells; assay type: functional; conditions: not given
Procedure, shortened: (§1)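 MTT growth assay: cells in ATCC-recommended medium with 10% FBS, seeded at 5.0 × 10³ cells/well, adhered overnight at 37 °C, 5% CO₂. Compound added, then 72 h incubation. MTT added for 4 h. Absorbance read at 550 nm, corrected at 690 nm. IC₅₀ from nonlinear regression of concentration–response data. Ratio is the reference-drug IC₅₀ over the compound IC₅₀ from this assay.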

| Compound | Ratio IC50 |
| --- | --- |
| C#Cc1cccc(Nc2ncnc3cc4c(cc23)N(C(=O)/C=C/CN(C)C)CCO4)c1 | 22 |

system: Calu-3; test: Ratio of gefitinib IC50 to compound IC50 for human Calu3 cells; assay type: functional; conditions: not given
Procedure, shortened: as §1

| Compound | Ratio IC50 |
| --- | --- |
| C#Cc1cccc(Nc2ncnc3cc4c(cc23)N(C(=O)/C=C/CN(C)C)CCO4)c1 | 7.1 |

system: NCI-N87; test: cells; assay type: functional, cell-based; conditions: Homo sapiens, NCI-N87, 72 h

| Compound | IC50 [nM] |
| --- | --- |
| C#Cc1cccc(Nc2ncnc3cc4c(cc23)N(C(=O)/C=C/CN2CCC(C)CC2)CCCO4)c1 | > 10000 |
| C#Cc1cccc(Nc2ncnc3cc4c(cc23)N(C(=O)/C=C/CN2CCN(C)CC2)CCO4)c1 | 220 |
| C#Cc1cccc(Nc2ncnc3cc4c(cc23)N(C(=O)/C=C/CN2CCCCC2)CCO4)c1 | 160 |
| C#Cc1cccc(Nc2ncnc3cc4c(cc23)N(C(=O)/C=C/CN2CCC(C)CC2)CCO4)c1 | 250 |

Results, then the molecule that gave them:

| IC50 [nM] | Compound |
| --- | --- |
| 120 | C#Cc1cccc(Nc2ncnc3cc4c(cc23)N(C(=O)/C=C/CN2CCCC2)CCO4)c1 |
| 600 | C#Cc1cccc(Nc2ncnc3cc4c(cc23)N(C(=O)/C=C/CN2CCOCC2)CCO4)c1 |
| 150 | C#Cc1cccc(Nc2ncnc3cc4c(cc23)N(C(=O)/C=C/CN(CC)CC)CCO4)c1 |
| 46 | C#Cc1cccc(Nc2ncnc3cc4c(cc23)N(C(=O)/C=C/CN(C)C)CCO4)c1 |

system: A-431; test: Ratio of erlotinib IC50 to compound IC50 for human A431 cells; assay type: functional; conditions: not given
Procedure, shortened: as §1

| Compound | Ratio IC50 |
| --- | --- |
| C#Cc1cccc(Nc2ncnc3cc4c(cc23)N(C(=O)/C=C/CN(C)C)CCO4)c1 | 3.3 |

biological target: Receptor tyrosine-protein kinase erbB-2 (Homo sapiens, UniProt P04626); test: Inhibition of HER2 (unknown origin) after 10 mins; conditions: not given
Sequence (P04626 whole entry): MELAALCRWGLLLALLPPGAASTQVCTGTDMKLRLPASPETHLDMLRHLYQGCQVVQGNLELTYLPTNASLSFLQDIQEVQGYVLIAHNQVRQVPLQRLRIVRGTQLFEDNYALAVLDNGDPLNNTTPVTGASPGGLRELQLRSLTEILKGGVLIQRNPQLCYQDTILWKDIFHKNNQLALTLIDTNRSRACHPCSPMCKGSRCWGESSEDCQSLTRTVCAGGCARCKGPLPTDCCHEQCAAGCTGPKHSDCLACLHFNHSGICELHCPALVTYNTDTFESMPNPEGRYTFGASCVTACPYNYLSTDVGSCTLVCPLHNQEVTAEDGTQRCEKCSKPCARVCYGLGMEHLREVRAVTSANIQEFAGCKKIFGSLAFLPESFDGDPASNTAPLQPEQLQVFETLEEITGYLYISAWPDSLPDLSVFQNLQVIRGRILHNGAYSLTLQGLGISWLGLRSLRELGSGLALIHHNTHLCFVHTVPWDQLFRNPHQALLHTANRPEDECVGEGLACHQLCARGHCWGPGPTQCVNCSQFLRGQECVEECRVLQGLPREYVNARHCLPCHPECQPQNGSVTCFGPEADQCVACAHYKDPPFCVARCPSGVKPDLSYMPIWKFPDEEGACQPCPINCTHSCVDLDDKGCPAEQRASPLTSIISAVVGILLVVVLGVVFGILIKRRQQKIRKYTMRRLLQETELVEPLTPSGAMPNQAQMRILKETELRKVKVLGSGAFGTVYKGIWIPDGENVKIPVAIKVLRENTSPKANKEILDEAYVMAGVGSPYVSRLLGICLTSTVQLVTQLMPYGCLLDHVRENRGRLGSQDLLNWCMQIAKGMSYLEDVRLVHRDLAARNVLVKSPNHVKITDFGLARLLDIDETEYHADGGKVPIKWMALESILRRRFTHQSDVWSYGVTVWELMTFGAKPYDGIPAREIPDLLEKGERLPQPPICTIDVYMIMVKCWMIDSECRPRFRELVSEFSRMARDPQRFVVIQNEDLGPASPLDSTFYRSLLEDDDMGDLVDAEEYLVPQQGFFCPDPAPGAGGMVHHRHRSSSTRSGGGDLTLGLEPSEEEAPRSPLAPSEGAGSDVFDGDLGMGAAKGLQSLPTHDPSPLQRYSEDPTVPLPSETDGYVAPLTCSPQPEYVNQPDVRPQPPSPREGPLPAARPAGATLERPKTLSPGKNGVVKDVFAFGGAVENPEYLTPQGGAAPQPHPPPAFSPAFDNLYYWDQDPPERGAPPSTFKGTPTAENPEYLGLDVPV

| Compound | IC50 [nM] |
| --- | --- |
| C#Cc1cccc(Nc2ncnc3cc4c(cc23)N(C(=O)/C=C/CN2CCN(C)CC2)CCO4)c1 | 1110 |
| C#Cc1cccc(Nc2ncnc3cc4c(cc23)N(C(=O)/C=C/CN2CCCCC2)CCO4)c1 | 290 |
| C#Cc1cccc(Nc2ncnc3cc4c(cc23)N(C(=O)/C=C/CN2CCC(C)CC2)CCO4)c1 | 330 |

Now from value to molecule:

| IC50 [nM] | Compound |
| --- | --- |
| 230 | C#Cc1cccc(Nc2ncnc3cc4c(cc23)N(C(=O)/C=C/CN2CCCC2)CCO4)c1 |
| 930 | C#Cc1cccc(Nc2ncnc3cc4c(cc23)N(C(=O)/C=C/CN2CCOCC2)CCO4)c1 |
| 250 | C#Cc1cccc(Nc2ncnc3cc4c(cc23)N(C(=O)/C=C/CN(CC)CC)CCO4)c1 |
| 250 | C#Cc1cccc(Nc2ncnc3cc4c(cc23)N(C(=O)/C=C/CN(C)C)CCO4)c1 |

system: NCI-N87; test: Ratio of erlotinib IC50 to compound IC50 for human NCI-N87 cells; assay type: functional; conditions: not given
Procedure, shortened: as §1

| Compound | Ratio IC50 |
| --- | --- |
| C#Cc1cccc(Nc2ncnc3cc4c(cc23)N(C(=O)/C=C/CN(C)C)CCO4)c1 | > 210 |

system: BT-474; test: cells; assay type: functional, cell-based; conditions: Homo sapiens, BT-474, 72 h

| Compound | IC50 [nM] |
| --- | --- |
| C#Cc1cccc(Nc2ncnc3cc4c(cc23)N(C(=O)/C=C/CN2CCC(C)CC2)CCCO4)c1 | > 10000 |
| C#Cc1cccc(Nc2ncnc3cc4c(cc23)N(C(=O)/C=C/CN2CCN(C)CC2)CCO4)c1 | 1330 |
| C#Cc1cccc(Nc2ncnc3cc4c(cc23)N(C(=O)/C=C/CN2CCCCC2)CCO4)c1 | 870 |
| C#Cc1cccc(Nc2ncnc3cc4c(cc23)N(C(=O)/C=C/CN2CCC(C)CC2)CCO4)c1 | 1380 |

Other lines, results leading:

| IC50 [nM] | Compound |
| --- | --- |
| 330 | C#Cc1cccc(Nc2ncnc3cc4c(cc23)N(C(=O)/C=C/CN2CCCC2)CCO4)c1 |
| 1390 | C#Cc1cccc(Nc2ncnc3cc4c(cc23)N(C(=O)/C=C/CN2CCOCC2)CCO4)c1 |
| 550 | C#Cc1cccc(Nc2ncnc3cc4c(cc23)N(C(=O)/C=C/CN(CC)CC)CCO4)c1 |
| 240 | C#Cc1cccc(Nc2ncnc3cc4c(cc23)N(C(=O)/C=C/CN(C)C)CCO4)c1 |

biological target: T1, Epidermal growth factor receptor; test: not given; assay type: cell-based, KB; conditions: not given; remark: another data set of the same source

| Compound | IC50 [nM] |
| --- | --- |
| C#Cc1cccc(Nc2ncnc3cc4c(cc23)N(C(=O)/C=C/CN2CCC(C)CC2)CCCO4)c1 | > 10000 |
| C#Cc1cccc(Nc2ncnc3cc4c(cc23)N(C(=O)/C=C/CN2CCN(C)CC2)CCO4)c1 | 780 |
| C#Cc1cccc(Nc2ncnc3cc4c(cc23)N(C(=O)/C=C/CN2CCCCC2)CCO4)c1 | 42 |
| C#Cc1cccc(Nc2ncnc3cc4c(cc23)N(C(=O)/C=C/CN2CCC(C)CC2)CCO4)c1 | 82 |

The remaining lines, values ahead:

| IC50 [nM] | Compound |
| --- | --- |
| 60 | C#Cc1cccc(Nc2ncnc3cc4c(cc23)N(C(=O)/C=C/CN2CCCC2)CCO4)c1 |
| 640 | C#Cc1cccc(Nc2ncnc3cc4c(cc23)N(C(=O)/C=C/CN2CCOCC2)CCO4)c1 |
| 42 | C#Cc1cccc(Nc2ncnc3cc4c(cc23)N(C(=O)/C=C/CN(CC)CC)CCO4)c1 |
| 46 | C#Cc1cccc(Nc2ncnc3cc4c(cc23)N(C(=O)/C=C/CN(C)C)CCO4)c1 |

system: not listed separately; test: cells; assay type: functional, cell-based; conditions: Homo sapiens, Calu-3, 72 h

| Compound | IC50 [nM] |
| --- | --- |
| C#Cc1cccc(Nc2ncnc3cc4c(cc23)N(C(=O)/C=C/CN2CCC(C)CC2)CCCO4)c1 | > 10000 |
| C#Cc1cccc(Nc2ncnc3cc4c(cc23)N(C(=O)/C=C/CN2CCN(C)CC2)CCO4)c1 | 2060 |
| C#Cc1cccc(Nc2ncnc3cc4c(cc23)N(C(=O)/C=C/CN2CCCCC2)CCO4)c1 | 550 |
| C#Cc1cccc(Nc2ncnc3cc4c(cc23)N(C(=O)/C=C/CN2CCC(C)CC2)CCO4)c1 | 1670 |

Next, values leading:

| IC50 [nM] | Compound |
| --- | --- |
| 710 | C#Cc1cccc(Nc2ncnc3cc4c(cc23)N(C(=O)/C=C/CN2CCCC2)CCO4)c1 |
| 1010 | C#Cc1cccc(Nc2ncnc3cc4c(cc23)N(C(=O)/C=C/CN2CCOCC2)CCO4)c1 |
| 350 | C#Cc1cccc(Nc2ncnc3cc4c(cc23)N(C(=O)/C=C/CN(CC)CC)CCO4)c1 |
| 140 | C#Cc1cccc(Nc2ncnc3cc4c(cc23)N(C(=O)/C=C/CN(C)C)CCO4)c1 |

system: Calu-3; test: Ratio of erlotinib IC50 to compound IC50 for human Calu3 cells; assay type: functional; conditions: not given
Procedure, shortened: as §1

| Compound | Ratio IC50 |
| --- | --- |
| C#Cc1cccc(Nc2ncnc3cc4c(cc23)N(C(=O)/C=C/CN(C)C)CCO4)c1 | 6.6 |

system: BT-474; test: Ratio of erlotinib IC50 to compound IC50 for human BT474 cells; assay type: functional; conditions: not given
Procedure, shortened: as §1

| Compound | Ratio IC50 |
| --- | --- |
| C#Cc1cccc(Nc2ncnc3cc4c(cc23)N(C(=O)/C=C/CN(C)C)CCO4)c1 | > 42 |

system: NCI-H1975; test: Ratio of gefitinib IC50 to compound IC50 for human NCI-H1975 cells; assay type: functional; conditions: not given
Procedure, shortened: as §1

| Compound | Ratio IC50 |
| --- | --- |
| C#Cc1cccc(Nc2ncnc3cc4c(cc23)N(C(=O)/C=C/CN(C)C)CCO4)c1 | 33 |

system: A-431; test: cells; assay type: functional, cell-based; conditions: Homo sapiens, A-431, 72 h

| Compound | IC50 [nM] |
| --- | --- |
| C#Cc1cccc(Nc2ncnc3cc4c(cc23)N(C(=O)/C=C/CN2CCC(C)CC2)CCCO4)c1 | > 10000 |
| C#Cc1cccc(Nc2ncnc3cc4c(cc23)N(C(=O)/C=C/CN2CCN(C)CC2)CCO4)c1 | 480 |
| C#Cc1cccc(Nc2ncnc3cc4c(cc23)N(C(=O)/C=C/CN2CCCCC2)CCO4)c1 | 340 |
| C#Cc1cccc(Nc2ncnc3cc4c(cc23)N(C(=O)/C=C/CN2CCC(C)CC2)CCO4)c1 | 400 |

Now from value to molecule:

| IC50 [nM] | Compound |
| --- | --- |
| 110 | C#Cc1cccc(Nc2ncnc3cc4c(cc23)N(C(=O)/C=C/CN2CCCC2)CCO4)c1 |
| 530 | C#Cc1cccc(Nc2ncnc3cc4c(cc23)N(C(=O)/C=C/CN2CCOCC2)CCO4)c1 |
| 190 | C#Cc1cccc(Nc2ncnc3cc4c(cc23)N(C(=O)/C=C/CN(CC)CC)CCO4)c1 |
| 230 | C#Cc1cccc(Nc2ncnc3cc4c(cc23)N(C(=O)/C=C/CN(C)C)CCO4)c1 |

system: BT-474; test: Ratio of gefitinib IC50 to compound IC50 for human BT474 cells; assay type: functional; conditions: not given
Procedure, shortened: as §1

| Compound | Ratio IC50 |
| --- | --- |
| C#Cc1cccc(Nc2ncnc3cc4c(cc23)N(C(=O)/C=C/CN(C)C)CCO4)c1 | 1.5 |

system: NCI-H1975; test: Ratio of erlotinib IC50 to compound IC50 for human NCI-H1975 cells; assay type: functional; conditions: not given
Procedure, shortened: as §1

| Compound | Ratio IC50 |
| --- | --- |
| C#Cc1cccc(Nc2ncnc3cc4c(cc23)N(C(=O)/C=C/CN(C)C)CCO4)c1 | 18 |

system: A-431; test: Ratio of gefitinib IC50 to compound IC50 for human A431 cells; assay type: functional; conditions: not given
Procedure, shortened: as §1

| Compound | Ratio IC50 |
| --- | --- |
| C#Cc1cccc(Nc2ncnc3cc4c(cc23)N(C(=O)/C=C/CN(C)C)CCO4)c1 | 2.4 |
